Screening data deposited in PubChem by several laboratories.
In the library only some 3% were active in any assay of this set; here they are far more common.
Insulin prom up = MIN6 insulin promoter up-regulation; MIN6 insulin promoter-GFP reporter, high-content imaging; stronger effect = higher value; z-score at 5 µM; hit rate 0.3% among 190,000;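 active means z-score above 3 at 5 µM with at least 500 cells counted in the well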
Yeast growth inh = reduces growth of yeast BB579 in restrictive medium; S. cerevisiae BB579 growth, OD615, 48 h; inhibition, % at 10 µM; hit rate 0.51% among 140,000;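 active means inhibition above a set limit, 3 SD over the mean compound inhibition, cut at about 44% in these data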
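Test system: S. cerevisiae DeaD strain BB579 yeast; Medium: restrictive CSMM-D medium; Compound: one dose, 10 µM compound with 0.25% DMSO; Incubation: 4 h cell preincubation, 48 h compound exposure, 30 °C humidified; Signal: OD at 615 nm; Benchmarks: amphotericin B at 10 µg/mL as positive control.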
INS promoter inh = TRM-6 insulin promoter activity inhibition; inhibition, % at 2 µM; TRM-6 cells (human fetal islet line), insulin promoter-eGFP reporter, imaging; reporter expression induced with tamoxifen; hit rate 0.9% among 130,000;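 active means inhibition above the mean plus 3 SD, with well images judged a real hit on visual review, cut at about 60% in these data, passing the limit was not always enough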
Yeast life ext = yeast lifespan extension; inhibition of the nicotinamide effect, % at 10 µM; AID 775; S. cerevisiae growth with nicotinamide, OD615; deaD strain in restrictive glucose medium; hit rate 0.68% among 130,000;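 active means inhibition above a set limit, placed 3 SD over the median of all compounds, cut at about 26% in these data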
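Assay system: DeaD-strain S. cerevisiae. Medium: CSMM-D glucose medium, restrictive. Reagent: nicotinamide, 1.5 mM, co-present with compound. Compound: 10 µM single point, 0.25% DMSO. Schedule: culture preincubation 4 h, compound exposure 48 h, both 30 °C. Detection: absorbance at 615 nm.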
RAM network inh = blocks the yeast RAM network. S. cerevisiae dse1pr::URA3 reporter, 5-FOA growth OD615, 2 d; analog-sensitive cbk1-as2 kinase mutant strain. inhibition, % at 50 µM. hit rate 1.8% among 190,000;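 active means inhibition above a set limit, 3 SD over mean compound inhibition, cut at about 8.4% in these data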;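 further: inhibition rescues growth on 5-FOA so higher OD means more RAM inhibition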
RAM efflux-def = restores 5-FOA growth of efflux-deficient yeast. max inhibition, %. 1,200 tested, under 10 active. shares compounds with RAM network inh. S. cerevisiae efflux-deficient reporter strain, 5-FOA growth OD615, 2 days. AID 1305; call rule not given here
Each line names hits and unclear results; the compound was inactive in the other large screens (follow-up assays come after a bar, where shown).

O=C(CN1C(=O)c2ccccc2S1(=O)=O)c1ccc(F)cc1	none (no result: Yeast growth inh, INS promoter inh, Yeast life ext, RAM network inh)
CCC(=O)OCC(=O)Nc1cc([N+](=O)[O-])ccc1OC	none (no result: Yeast growth inh, Yeast life ext)
COc1ccc(-c2c(-c3ccc(O)cc3O)n[nH]c2C)cc1OC	none
C/C(=N\OC(=O)c1ccc(Cl)cc1)c1sc(-c2ccccc2)nc1C	RAM network inh 11.5 | RAM efflux-def inactive
CC(NC(=O)OC(C)(C)C)C(=O)NC(CCC(=O)OCc1ccccc1)C(N)=O (stereo not given)	none (no result: Insulin prom up, Yeast growth inh, Yeast life ext)
COCCn1c(=NC(=O)c2sc3ccccc3c2Cl)sc2cc(S(N)(=O)=O)ccc21	RAM network inh 16 | RAM efflux-def inactive
Cc1ccc(/C=N/NC(=O)CCCOc2ccc(Cl)cc2Cl)cc1	RAM network inh 12.3 | RAM efflux-def inactive
CCOC(=O)c1cc(-c2ccccc2)sc1NC(=O)C(C)OC(=O)c1cccnc1Cl (stereo not given)	none (no result: Insulin prom up)
C=CCN(c1ccccc1Cl)S(=O)(=O)c1cccc(C(=O)NCCc2ccc(OC)cc2)c1	RAM network inh 14.4 (no result: Insulin prom up, INS promoter inh) | RAM efflux-def inactive
CCCCCCCCNC(=O)c1cccnc1SCC(=O)Nc1ccccc1OC	RAM network inh 11.7 | RAM efflux-def inactive
O=C(CCCOc1ccc(Cl)cc1Cl)N/N=C/c1ccccc1	RAM network inh 12.3 | RAM efflux-def inactive
O=C(CN1C(=O)COc2ccc(S(=O)(=O)N3CCCC3)cc21)NC1CCCCCCC1	none (no result: INS promoter inh)
COc1cccc(-c2nc(=S)c3c(n2Cc2ccco2)CCCC3)c1	RAM network inh 14.5 | RAM efflux-def inactive
CCOC(=O)c1[nH]cnc1N=Nc1c(O)ccc2ccccc12	RAM network inh 15 | RAM efflux-def inactive
O=C1NC(=O)/C(=C/c2cccc([N+](=O)[O-])c2)N1	none (no result: Yeast growth inh, INS promoter inh, Yeast life ext, RAM network inh)
CCCOc1ccc(-c2nc(OCC)c3ccccc3n2)cc1	RAM network inh 13 (no result: Insulin prom up) | RAM efflux-def inactive
CC(=O)C1=C(O)C(=O)N(c2ccc(Br)cn2)C1c1ccc(F)cc1 (stereo not given)	none (no result: Yeast growth inh, INS promoter inh, Yeast life ext)
O=C1c2ccccc2C(=O)N1CCCCN(C(=O)c1ccc(Cl)s1)c1ccc(Cl)cc1	RAM network inh 11.5 | RAM efflux-def inactive
N#Cc1nc(-c2ccc(OCc3ccccc3)cc2)oc1NCc1ccco1	RAM network inh 16 | RAM efflux-def inactive
CN1CCN(C(=S)c2ccc([N+](=O)[O-])cc2)CC1	none (no result: INS promoter inh)
COc1ccc2c(CC(=O)OCC(=O)Nc3cc(C)c(C)cc3[N+](=O)[O-])coc2c1	RAM network inh 12 | RAM efflux-def inactive
CC(=O)c1ccc(OC(=O)CCN2c3ccccc3Sc3ccccc32)cc1	RAM network inh 11 | RAM efflux-def inactive
CC1(C)CC(=O)C2=C(C1)OC(N)=C(C#N)C2c1cccs1 (stereo not given)	none (no result: Yeast growth inh, Yeast life ext)
Cc1ccc(C(=O)C(OC(=O)CCC(=O)Nc2cccc(C)c2)c2ccccc2)cc1 (stereo not given)	RAM network inh 12.9 | RAM efflux-def inactive
COc1ccc(OC)c(NC(=O)COC(=O)Cc2ccc(-c3ccccc3)cc2)c1	RAM network inh 14 (no result: INS promoter inh) | RAM efflux-def inactive
CN(C(=O)c1ccc(C#N)cc1)c1nnc(-c2cnccn2)s1	none (no result: Yeast growth inh, INS promoter inh, Yeast life ext, RAM network inh)
CCN(CC)C(=O)CSC1=Nc2ccccc2C2=NC(c3ccccc3)C(=O)N12 (stereo not given)	none
CCCOc1ccc(/C=C/C(=O)Nc2ccc([N+](=O)[O-])cc2)cc1	RAM network inh 13 | RAM efflux-def inactive
COc1cc(NC(=O)COC(=O)Cc2ccc(-c3ccccc3)cc2)cc(OC)c1	RAM network inh 17 | RAM efflux-def inactive
CCOc1ccccc1NC(=O)COC(=O)Cc1ccc(-c2ccccc2)cc1	none (no result: INS promoter inh)
CCCCc1cc(=O)oc2cc(C)c(CN3CCCC3)c(O)c12	none (no result: Insulin prom up)
COc1ccccc1CC(=O)NNS(=O)(=O)c1ccc([N+](=O)[O-])cc1	none (no result: Yeast growth inh, INS promoter inh, Yeast life ext)
N#Cc1nc(COc2ccc(F)cc2)oc1N1CCN(Cc2ccccc2)CC1	none (no result: INS promoter inh)
CCCCN(CCCC)C1=Nc2ccccc2N/C1=C(/C#N)C(=O)OCC	RAM network inh 16 | RAM efflux-def inactive
N#CCCCSc1nnc(-c2ccc(Cl)cc2)n1-c1ccccc1	RAM network inh 15.4 (no result: INS promoter inh) | RAM efflux-def inactive
Cc1oc2c(c1C(=O)c1ccccc1)C(=O)C(=O)c1ccccc1-2	none
COC(=O)[C@@H]1C[C@@H]2CC[C@@H](O)C[C@@H]2N1Cc1ccc(N2CCN(C)CC2)cc1	none (no result: Yeast growth inh, INS promoter inh, Yeast life ext, RAM network inh)
CCOc1nc(-c2ccncc2)nc2ccccc12	none (no result: Insulin prom up)
CCCCC(=O)O[C@H]1CC[C@H]2[C@@H]3CCc4cc(O)ccc4[C@H]3CC[C@]12C	RAM network inh 14 (no result: Insulin prom up) | RAM efflux-def inactive
